Columns and labels:
Pseudomonas aeruginosa [1] = experiment: Antimicrobial activity against MDR/XDR Pseudomonas aeruginosa isolate PA264-104354 harboring GyrA Thr83Ile mutant incubated for 18 hrs by broth microdilution method; format: functional; details: isolate PA264-104354, 18 h
In short: (§1)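 Broth microdilution per CLSI: overnight cultures set to 0.5 McFarland in saline, diluted 1:50 in Mueller-Hinton broth to a final 5 × 10^5 CFU/mL, added to 2-fold serial dilutions, incubated 18 h at 37 °C; MIC is the lowest concentration without visible turbidity, confirmed at 590 nm.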

HEK293 [2] = experiment: Cytotoxicity against HEK293 cells at 50 uM incubated for 48 hrs by PrestoBlue dye based fluorescence assay; format: cell-based; details: human, hek293, 48 h
Enterobacter cloacae [3] = experiment: Synergistic antibacterial activity against Enterobacter cloacae 117029 assessed as fractional inhibitory concentration index in presence of rifampicin incubated for 18 hrs by broth dilution method; format: functional
In short: (§2)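 Checkerboard titration of the adjuvant against the antibiotic, run under the CLSI microdilution conditions (MHB, 5 × 10^5 CFU/mL, 18 h, 37 °C). Each agent's FIC is its MIC in combination divided by its MIC alone; FICI is the sum of the two FICs. FICI ≤0.5 was read as synergy, >0.5–4.0 as no interaction, and >4.0 as antagonism.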

HepG2 [4] = experiment: Cytotoxicity against human HepG2 cells at 50 uM incubated for 48 hrs by PrestoBlue dye based fluorescence assay; format: cell-based; details: hepg2, 48 h
Enterobacter cloacae [5] = experiment: Antimicrobial activity against Enterobacter cloacae 117029 incubated for 18 hrs by broth dilution method; format: functional; details: Enterobacter cloacae, 117029, 18 h
In short: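 CLSI broth microdilution. Overnight cultures were adjusted to 0.5 McFarland in saline, diluted 1:50 in Mueller-Hinton broth, and inoculated at a final 5 × 10^5 CFU/mL. Compounds were tested as 2-fold serial dilutions and incubated 18 h at 37 °C. MIC was the lowest concentration with no visible turbidity, confirmed by absorbance at 590 nm.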

Klebsiella pneumoniae = experiment: Synergistic antibacterial activity against Klebsiella pneumoniae 116381 assessed as fractional inhibitory concentration index in presence of minocycline incubated for 18 hrs by broth dilution method; format: functional; in short: as §2
HepG2 [6] = experiment: Cytotoxicity against human HepG2 cells at 50 uM incubated for 48 hrs in presence of 50 uM rifampicin by PrestoBlue dye based fluorescence assay; format: cell-based; details: hepg2, 48 h
Pseudomonas aeruginosa [7] = experiment: Synergistic antibacterial activity against MDR/XDR Pseudomonas aeruginosa isolate PA264-104354 harboring GyrA T83I mutant assessed as fractional inhibitory concentration index in presence of minocycline incubated for 18 hrs by broth microdilution method; format: functional
In short: (§3)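 Checkerboard synergy assay. Antibiotic and adjuvant in twofold dilutions in Mueller-Hinton broth. Inoculum 5 × 10^5 CFU/mL from a 0.5 McFarland suspension, 18 h at 37 °C, MIC read by turbidity and confirmed at 590 nm. FIC = MIC in combination / MIC alone for each agent, FICI = sum. Interpreted as ≤0.5 synergy, 0.5–4 no interaction, >4 antagonism.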

HEK293 [8] = experiment: Cytotoxicity against HEK293 cells at 50 uM incubated for 48 hrs in presence of 50 uM rifampicin by PrestoBlue dye based fluorescence assay; format: cell-based; details: human, hek293, 48 h
Pseudomonas aeruginosa [9] = experiment: Synergistic antibacterial activity against MDR/XDR Pseudomonas aeruginosa isolate PA260-97103 harboring GyrA T83I mutant assessed as fractional inhibitory concentration index in presence of minocycline incubated for 18 hrs by broth microdilution method; format: functional; in short: as §3
Pseudomonas aeruginosa [10] = experiment: Synergistic antibacterial activity against MDR/XDR Pseudomonas aeruginosa isolate 100036 harboring GyrA T83I mutant assessed as fractional inhibitory concentration index in presence of ciprofloxacin incubated for 18 hrs by broth microdilution method; format: functional; in short: as §3
Pseudomonas aeruginosa [11] = experiment: Synergistic antibacterial activity against wild type Pseudomonas aeruginosa PAO1 assessed as fractional inhibitory concentration index in presence of moxifloxacin incubated for 18 hrs by broth microdilution method; format: functional; in short: as §3
Pseudomonas aeruginosa [12] = experiment: Synergistic antibacterial activity against MDR/XDR Pseudomonas aeruginosa isolate 101243 devoid of GyrA T83I mutant assessed as fractional inhibitory concentration index in presence of minocycline incubated for 18 hrs by broth microdilution method; format: functional; in short: as §3
Pseudomonas aeruginosa [13] = experiment: Synergistic antibacterial activity against MDR/XDR Pseudomonas aeruginosa isolate 101243 devoid of GyrA T83I mutant assessed as fractional inhibitory concentration index in presence of moxifloxacin incubated for 18 hrs by broth microdilution method; format: functional; in short: as §3
Pseudomonas aeruginosa [14] = experiment: Synergistic antibacterial activity against MDR/XDR Pseudomonas aeruginosa isolate 91433 devoid of GyrA T83I mutant assessed as fractional inhibitory concentration index in presence of minocycline incubated for 18 hrs by broth microdilution method; format: functional; in short: as §3
Pseudomonas aeruginosa [15] = experiment: Synergistic antibacterial activity against MDR/XDR Pseudomonas aeruginosa isolate PA259-96918 harboring GyrA T83I mutant assessed as fractional inhibitory concentration index in presence of moxifloxacin incubated for 18 hrs by broth microdilution method; format: functional; in short: as §3
Pseudomonas aeruginosa [16] = experiment: Synergistic antibacterial activity against MDR/XDR Pseudomonas aeruginosa isolate 101885 harboring GyrA T83I mutant assessed as fractional inhibitory concentration index in presence of moxifloxacin incubated for 18 hrs by broth microdilution method; format: functional; in short: as §3
Pseudomonas aeruginosa [17] = experiment: Synergistic antibacterial activity against MDR/XDR Pseudomonas aeruginosa isolate PA259-96918 harboring GyrA T83I mutant assessed as fractional inhibitory concentration index in presence of ciprofloxacin incubated for 18 hrs by broth microdilution method; format: functional; in short: as §3
Pseudomonas aeruginosa [18] = experiment: Synergistic antibacterial activity against MDR/XDR Pseudomonas aeruginosa isolate 101243 devoid of GyrA T83I mutant assessed as fractional inhibitory concentration index in presence of ciprofloxacin incubated for 18 hrs by broth microdilution method; format: functional; in short: as §3
Pseudomonas aeruginosa [19] = experiment: Synergistic antibacterial activity against MDR/XDR Pseudomonas aeruginosa isolate PA262-101856 harboring GyrA T83I mutant assessed as fractional inhibitory concentration index in presence of moxifloxacin incubated for 18 hrs by broth microdilution method; format: functional; in short: as §3
Pseudomonas aeruginosa [20] = experiment: Synergistic antibacterial activity against MDR/XDR Pseudomonas aeruginosa isolate PA260-97103 harboring GyrA T83I mutant assessed as fractional inhibitory concentration index in presence of ciprofloxacin incubated for 18 hrs by broth microdilution method; format: functional; in short: as §3
Pseudomonas aeruginosa [21] = experiment: Synergistic antibacterial activity against MDR/XDR Pseudomonas aeruginosa isolate 101885 harboring T83I mutant assessed as fractional inhibitory concentration index in presence of minocycline incubated for 18 hrs by broth microdilution method; format: functional; in short: as §3
Pseudomonas aeruginosa [22] = experiment: Synergistic antibacterial activity against MDR/XDR Pseudomonas aeruginosa isolate 91433 devoid of GyrA T83I mutant assessed as fractional inhibitory concentration index in presence of moxifloxacin incubated for 18 hrs by broth microdilution method; format: functional; in short: as §3
Pseudomonas aeruginosa [23] = experiment: Synergistic antibacterial activity against MDR/XDR Pseudomonas aeruginosa isolate 91433 devoid of GyrA T83I mutant assessed as fractional inhibitory concentration index in presence of ciprofloxacin incubated for 18 hrs by broth microdilution method; format: functional; in short: as §3
Pseudomonas aeruginosa [24] = experiment: Antimicrobial activity against MDR/XDR Pseudomonas aeruginosa isolate 101885 harboring GyrA Thr83Ile mutant incubated for 18 hrs by broth microdilution method; format: functional; details: isolate 101885, 18 h; in short: as §1
Pseudomonas aeruginosa [25] = experiment: Synergistic antibacterial activity against MDR/XDR Pseudomonas aeruginosa isolate 101885 harboring GyrA T83I mutant assessed as fractional inhibitory concentration index in presence of ciprofloxacin incubated for 18 hrs by broth microdilution method; format: functional; in short: as §3

| Compound | MIC (Pseudomonas aeruginosa [1]) | Activity (HEK293 [2]) | fractional inhibitory concentration index (FICI) (Enterobacter cloacae [3]) | Activity (HepG2 [4]) | MIC (Enterobacter cloacae [5]) | fractional inhibitory concentration index (FICI) (Klebsiella pneumoniae) | Activity (HepG2 [6]) | fractional inhibitory concentration index (FICI) (Pseudomonas aeruginosa [7]) | Activity (HEK293 [8]) | fractional inhibitory concentration index (FICI) (Pseudomonas aeruginosa [9]) | fractional inhibitory concentration index (FICI) (Pseudomonas aeruginosa [10]) | fractional inhibitory concentration index (FICI) (Pseudomonas aeruginosa [11]) | fractional inhibitory concentration index (FICI) (Pseudomonas aeruginosa [12]) | fractional inhibitory concentration index (FICI) (Pseudomonas aeruginosa [13]) | fractional inhibitory concentration index (FICI) (Pseudomonas aeruginosa [14]) | fractional inhibitory concentration index (FICI) (Pseudomonas aeruginosa [15]) | fractional inhibitory concentration index (FICI) (Pseudomonas aeruginosa [16]) | fractional inhibitory concentration index (FICI) (Pseudomonas aeruginosa [17]) | fractional inhibitory concentration index (FICI) (Pseudomonas aeruginosa [18]) | fractional inhibitory concentration index (FICI) (Pseudomonas aeruginosa [19]) | further results |
| --- | --- | --- | --- | --- | --- | --- | --- | --- | --- | --- | --- | --- | --- | --- | --- | --- | --- | --- | --- | --- | --- |
| Cl.Cl.Cl.Cl.Cl.NC[C@H]1O[C@H](O[C@H]2[C@H](OCCCCCCCCCCCCN3CCN(c4cc5c(cc4F)c(=O)c(C(=O)O)cn5C4CC4)CC3)[C@@H](O)[C@H](N)C[C@@H]2N)[C@H](N)C[C@@H]1O | 128 µg/mL | Non-Toxic | 0.023 | Non-Toxic | 32 µg/mL | 0.063 - 0.07 | Non-Toxic | 0.039 | Non-Toxic |  |  |  |  |  |  |  |  |  |  |  |  |
| COc1c(N2C[C@@H]3CCCN(CCCCCCCCCCCCO[C@@H]4[C@@H](O)[C@H](N)C[C@H](N)[C@H]4O[C@H]4O[C@H](CN)[C@@H](O)C[C@H]4N)[C@@H]3C2)c(F)cc2c(=O)c(C(=O)O)cn(C3CC3)c12.Cl.Cl.Cl.Cl.Cl | 256 µg/mL | Non-Toxic | 0.06 | Non-Toxic | 32 µg/mL | 0.063 - 78 | Non-Toxic | 0.05 | Non-Toxic | 0.09 | 0.56 | 0.25 | 0.13 | 0.16 | 0.19 | 0.06 - 0.07 | 0.25 | 0.25 - 0.27 | 0.25 | 0.13 - 0.16 | fractional inhibitory concentration index (FICI) (Pseudomonas aeruginosa [20]): 0.25; fractional inhibitory concentration index (FICI) (Pseudomonas aeruginosa [21]): 0.07; fractional inhibitory concentration index (FICI) (Pseudomonas aeruginosa [22]): 0.31; fractional inhibitory concentration index (FICI) (Pseudomonas aeruginosa [23]): 0.25; MIC (Pseudomonas aeruginosa [24]): 128 µg/mL; fractional inhibitory concentration index (FICI) (Pseudomonas aeruginosa [25]): >1 |
| Cl.Cl.Cl.Cl.Cl.Cl.NC[C@H]1O[C@H](O[C@H]2[C@H](OCCCCCCCCCCN3CCN(Cc4cccc5ccccc45)CC3)[C@@H](O)[C@H](N)C[C@@H]2N)[C@H](N)C[C@@H]1O |  |  |  |  |  |  |  |  |  | 0.09 | 0.125 - 0.133 | 0.05 | 0.09 | 0.13 | 0.19 | 0.016 - 0.023 | 0.07 | 0.063 - 0.078 | 0.16 | 0.09 | fractional inhibitory concentration index (FICI) (Pseudomonas aeruginosa [20]): 0.38; fractional inhibitory concentration index (FICI) (Pseudomonas aeruginosa [21]): 0.04; fractional inhibitory concentration index (FICI) (Pseudomonas aeruginosa [22]): 0.25; fractional inhibitory concentration index (FICI) (Pseudomonas aeruginosa [23]): 0.38; MIC (Pseudomonas aeruginosa [24]): 512 µg/mL; fractional inhibitory concentration index (FICI) (Pseudomonas aeruginosa [25]): 0.13 |

— ChEMBL document CHEMBL4354800, “Amphiphilic nebramine-based hybrids Rescue legacy antibiotics from intrinsic resistance in multidrug-resistant Gram-negative bacilli” (Eur J Med Chem, 2019)
